For six molecules, Incorporation and Km results are on record in ChEMBL document CHEMBL1122239, “Synthesis and biological properties of new hexapeptide substrates for vitamin K dependent carboxylase. Evidence for X-Pro cis/trans amide bond interconversions in prothrombin precursor fragment 18-23” (J Med Chem, 1983).

What all share (format): functional
The nature of series [1]: Carboxylation of 0.25 mM Phe-Leu-Glu-Glu-Leu at a concentration of 1 mM. Summed up:
(§1)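 Inhibition format: the hexapeptide was added at 1, 4.25 or 5.5 mM to a carboxylase reaction containing 0.25 mM H-Phe-Leu-Glu-Glu-Leu-OH as the reference substrate. Carboxylation of the pentapeptide was reported as a percentage. The detailed assay procedure is given only by reference to earlier work.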

The target of series [2] is T1, Vitamin K-dependent gamma-carboxylase (Rattus norvegicus) (UniProt O88496).
T1 sequence (whole entry): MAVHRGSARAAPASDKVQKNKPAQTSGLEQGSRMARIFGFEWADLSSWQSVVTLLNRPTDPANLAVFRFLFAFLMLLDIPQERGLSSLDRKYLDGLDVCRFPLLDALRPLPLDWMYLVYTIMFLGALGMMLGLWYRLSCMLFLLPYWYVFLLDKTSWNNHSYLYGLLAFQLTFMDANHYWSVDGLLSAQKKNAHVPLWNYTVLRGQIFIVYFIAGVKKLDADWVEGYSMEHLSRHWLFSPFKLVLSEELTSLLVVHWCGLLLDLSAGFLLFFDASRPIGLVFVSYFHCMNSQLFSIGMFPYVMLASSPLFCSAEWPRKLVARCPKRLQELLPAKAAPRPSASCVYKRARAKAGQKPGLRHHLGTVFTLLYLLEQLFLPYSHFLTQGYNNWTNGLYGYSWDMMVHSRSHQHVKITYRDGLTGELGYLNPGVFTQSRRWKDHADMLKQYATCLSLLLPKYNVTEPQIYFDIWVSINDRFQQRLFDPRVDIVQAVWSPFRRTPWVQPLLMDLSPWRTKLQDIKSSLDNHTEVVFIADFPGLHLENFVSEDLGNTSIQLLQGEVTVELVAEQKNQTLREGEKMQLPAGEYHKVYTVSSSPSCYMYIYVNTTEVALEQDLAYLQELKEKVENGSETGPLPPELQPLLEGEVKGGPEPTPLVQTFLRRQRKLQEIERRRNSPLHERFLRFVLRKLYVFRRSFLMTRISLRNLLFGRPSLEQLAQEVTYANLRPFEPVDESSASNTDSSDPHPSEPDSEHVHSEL
Briefly: Compound was evaluated as substrates for vitamin K dependent carboxylase and percent CO2 incorporation was determined at 1 mM concentrations. An outline of the steps:
(§2)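 Vitamin K dependent carboxylase, which needs O2, reduced vitamin K and CO2, was given each hexapeptide directly as substrate at 0.25, 1, 4.25 or 5.5 mM. Carboxylation of Glu to Gla was reported as percent CO2 incorporation. The full assay procedure is given only by reference to earlier work.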

The nature of series [3]: Carboxylation of 0.25 mM Phe-Leu-Glu-Glu-Leu at a concentration of 4.25 mM. An outline of the steps:
as §1

For series [4], the target named is T1, Vitamin K-dependent gamma-carboxylase (Rattus norvegicus). Briefly: Compound was evaluated as substrates for vitamin K dependent carboxylase and percent CO2 incorporation was determined at 4.25 mM concentrations. An outline of the steps: as §2
The target is the same in series [5]. Briefly: Compound was evaluated as substrates for vitamin K dependent carboxylase and percent CO2 incorporation was determined at 0.25 mM concentrations. Summed up:
as §2

The target is the same in series [6]. Briefly: Compound was evaluated as substrates for vitamin K dependent carboxylase and percent CO2 incorporation was determined at 5.5 mM concentrations. Summed up:
as §2

Series [7] in a line: Carboxylation of 0.25 mM Phe-Leu-Glu-Glu-Leu at a concentration of 5.5 mM. Summed up:
as §1

Substrate in series [8]: CC(C)C[C@H]1NC(=O)[C@H](N)CSSC[C@@H](C(=O)O)NC(=O)[C@@H]2CCCN2C(=O)[C@@H](CCC(=O)O)NC(=O)[C@H](CCC(=O)O)NC1=O
Description: (§3) Compound was evaluated as substrates for vitamin K dependent carboxylase and percent CO2 incorporation was determined. Summed up:
as §2

Substrate in series [9]: COC(=O)[C@@H]1CSSC[C@@H](NC(C)=O)C(=O)N[C@H](CC(C)C)C(=O)N[C@@H](CCC(=O)O)C(=O)N[C@H](CCC(=O)O)C(=O)N2CCC[C@H]2C(=O)N1
The description is as §3. An outline of the steps: as §2

Substrate in series [10]: CC(C)C[C@H](NC(=O)[C@H](CC(N)=O)NC(=O)[C@H]1CSSC[C@H](NC(=O)[C@H](CCC(=O)O)NC(=O)[C@H](CCCN=C(N)N)NC(=O)[C@H](CCC(=O)O)NC(=O)[C@H](CC(C)C)NC(=O)[C@@H](N)CC(N)=O)C(=O)N[C@@H](CC(C)C)C(=O)N[C@H](CCC(=O)O)C(=O)N[C@@H](CCC(=O)O)C(=O)N2CCC[C@@H]2C(=O)N1)C(=O)N[C@@H](CCC(=O)O)C(=O)N[C@@H](CCCN=C(N)N)C(=O)N[C@@H](CCC(=O)O)C(=O)N[C@@H](CS)C(=O)O
Briefly: (§4) Compound was evaluated as substrates for vitamin K dependent carboxylase. Summed up:
as §2

Substrate in series [11]: CC(C)C[C@H](NC(=O)[C@H](CCC(=O)O)NC(=O)[C@H](CCC(=O)O)NC(=O)[C@H](CC(C)C)NC(=O)[C@@H](N)Cc1ccccc1)C(=O)O
The series is described as §4. Summed up:
as §2

Substrate in series [12]: CC(C)C[C@H](NC(=O)[C@@H](N)CC(N)=O)C(=O)N[C@@H](CCC(=O)O)C(=O)N[C@@H](CCCN=C(N)N)C(=O)N[C@@H](CCC(=O)O)C(=O)N[C@@H](CS)C(=O)O
The series is described as §4. An outline of the steps: as §2

Consider `CC(C)C[C@H]1NC(=O)[C@H](N)CSSC[C@@H](C(=O)O)NC(=O)[C@@H](C)NC(=O)[C@@H](CCC(=O)O)NC(=O)[C@H](CCC(=O)O)NC1=O`, for which the Incorporation came out at 94% in [1]; 60% in [2]; 83% in [3]; 59% in series [4]; 63% in series [5].
Take `CC(C)C[C@H]1NC(=O)[C@H](N)CSSC[C@@H](C(=O)O)NC(=O)[C@H](C)NC(=O)[C@@H](CCC(=O)O)NC(=O)[C@H](CCC(=O)O)NC1=O`: the Incorporation in series [1] was 103%; in series [2], 48%; in series [3], 85%; in series [4], 56%; in series [5], 50%.
Consider `COC(=O)[C@@H]1CSSC[C@@H](NC(C)=O)C(=O)N[C@H](CC(C)C)C(=O)N[C@@H](CCC(=O)O)C(=O)N[C@H](CCC(=O)O)C(=O)N2CCC[C@H]2C(=O)N1`, for which the Incorporation in series [1] was determined as 51%; in [6] it was 2.2%; in series [2], 2.4%; in [7] it was 54%; in [5], 3.3%.
With `CC(C)C[C@H]1NC(=O)[C@H](N)CSSC[C@@H](C(=O)O)NC(=O)[C@@H]2CCCN2C(=O)[C@@H](CCC(=O)O)NC(=O)[C@H](CCC(=O)O)NC1=O`, the Incorporation stood at 98% in series [1]; 8.7% in series [6]; 7% in series [2]; 78% in series [7]; 7.5% in series [5].
In the case of `CC(C)C[C@H](NC(=O)[C@H](C)N)C(=O)N[C@@H](CCC(=O)O)C(=O)N[C@@H](CCC(=O)O)C(=O)N1CCC[C@@H]1C(=O)N[C@@H](C)C(=O)O`, the Incorporation in series [1] turned out to be 99%; in series [2] it was 16%; in series [3] it was 134%; in [4] it was 24%; in [5] it was 14%.

B1: Vitamin K-dependent gamma-carboxylase (Rattus norvegicus), O88496 (protein)
chain: MAVHRGSARAAPASDKVQKNKPAQTSGLEQGSRMARIFGFEWADLSSWQSVVTLLNRPTDPANLAVFRFLFAFLMLLDIPQERGLSSLDRKYLDGLDVCRFPLLDALRPLPLDWMYLVYTIMFLGALGMMLGLWYRLSCMLFLLPYWYVFLLDKTSWNNHSYLYGLLAFQLTFMDANHYWSVDGLLSAQKKNAHVPLWNYTVLRGQIFIVYFIAGVKKLDADWVEGYSMEHLSRHWLFSPFKLVLSEELTSLLVVHWCGLLLDLSAGFLLFFDASRPIGLVFVSYFHCMNSQLFSIGMFPYVMLASSPLFCSAEWPRKLVARCPKRLQELLPAKAAPRPSASCVYKRARAKAGQKPGLRHHLGTVFTLLYLLEQLFLPYSHFLTQGYNNWTNGLYGYSWDMMVHSRSHQHVKITYRDGLTGELGYLNPGVFTQSRRWKDHADMLKQYATCLSLLLPKYNVTEPQIYFDIWVSINDRFQQRLFDPRVDIVQAVWSPFRRTPWVQPLLMDLSPWRTKLQDIKSSLDNHTEVVFIADFPGLHLENFVSEDLGNTSIQLLQGEVTVELVAEQKNQTLREGEKMQLPAGEYHKVYTVSSSPSCYMYIYVNTTEVALEQDLAYLQELKEKVENGSETGPLPPELQPLLEGEVKGGPEPTPLVQTFLRRQRKLQEIERRRNSPLHERFLRFVLRKLYVFRRSFLMTRISLRNLLFGRPSLEQLAQEVTYANLRPFEPVDESSASNTDSSDPHPSEPDSEHVHSEL
For the molecule B1, the Km was 8 mM in series [8]; 8 mM in series [9]; 0.001 mM in series [10]; 8 mM in series [11]; 8 mM in series [12].

As usually defined, the Km is the concentration of substrate that gives half-maximal velocity.
